Assay results from ChEMBL document CHEMBL1148827, “An investigation into the cytotoxicity and mode of action of some novel N-alkyl-substituted isatins” (J Med Chem, 2007).
pIC50: −log10 of the molar value. Activity calls are given as the source filed them. The calls are words filed in the database; no cut-off is given here.

Legend:
[1] = tested on: U-937; experiment: Cytotoxicity against human U937 cells by MTS assay after 24 hrs; type: functional, cell-based; settings: U-937, 24 h
[2] = tested on: Jurkat; experiment: Cytotoxicity against human Jurkat cells by MTS assay after 24 hrs; type: functional, cell-based
[3] = tested on: MCF7; experiment: Cytotoxicity against human MCF7 cells by MTS assay after 24 hrs; type: functional, cell-based; settings: MCF7, 24 h
[4] = tested on: PC-3; experiment: Cytotoxicity against human PC3 cells by MTS assay after 24 hrs; type: functional, cell-based; settings: PC-3, 24 h
[5] = Cytotoxicity against human […] cells by MTS assay after 24 hrs; type: functional, cell-based
[6] = tested on: HCT-116; experiment: Cytotoxicity against human HCT116 cells by MTS assay after 24 hrs; type: functional, cell-based; settings: HCT-116, 24 h
[7] = tested on: A-375; experiment: Cytotoxicity against human A375 cells by MTS assay after 24 hrs; type: functional, cell-based; settings: A-375, 24 h
[8] = species on record: Bos taurus; experiment: Inhibition of bovine neuronal tubulin polymerization at 10 uM
How it was run: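 Polymerization followed 1 h at 37 °C by fluorescence, ex 360 ± 10 nm / em 440 ± 10 nm. Duplicate wells.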

[9] = tested on: U-937; experiment: Activation of caspase in U937 cells after 5 hrs relative to staurosporine; type: cell-based; settings: Homo sapiens
How it was run: (§1)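 Cells exposed to test compound for 5 h at 37 °C; 2 µM staurosporine as positive control. Apo-ONE homogeneous caspase-3/7 reagent then added for 1 h at room temperature. Fluorescence read at excitation 485 nm, emission 520 nm. Values normalized to staurosporine. Means ± SE of one representative experiment run in triplicate.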

[10] = tested on: U-937; experiment: Cell cycle arrest in human U937 cells assessed as increase in S and sub G1 phase accumulation at 2 uM; type: functional, cell-based
How it was run: (§2)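 U937 cells treated 4 h or 24 h against DMSO vehicle, with 0.5 µM vinblastine sulfate as reference. Cells (2.0 × 10⁴) fixed in ice-cold 70% ethanol at -20 °C for 30 min to overnight. Stained 30 min at 37 °C with 40 µg/mL PI plus 100 µg/mL RNase A in PBS pH 7.4. DNA content read by flow cytometry and cell-cycle phase proportions calculated.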

[11] = tested on: U-937; experiment: Cell cycle arrest in human U937 cells assessed as increase in S and sub G1 phase accumulation at 1 uM; type: functional, cell-based; how it was run: as §2
[12] = tested on: Jurkat; experiment: Activation of caspase in Jurkat cells after 5 hrs relative to staurosporine; type: cell-based; settings: Homo sapiens; how it was run: as §1
[13] = tested on: U-937; experiment: Effect on stability of microtubules in U937 cells assessed as alteration of microtubule organisation at 1.7 uM after 24 hrs; type: functional, cell-based; settings: Homo sapiens
How it was run: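 U937 cells (2.2 × 10⁵/mL) seeded, held 24 h, then exposed 24 h to 0.78 µg/mL (1.7 µM) compound. Controls: 2 µM vinblastine or 2.5% DMSO. […] Cells washed in PBS and imaged by confocal microscopy, excitation 488 nm, emission 500–540 nm.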

[14] = tested on: U-937; experiment: Effect on U937 cell morphology assessed as irregular membrane protrusions at 0.39 ug/ml after 24 hrs; type: functional, cell-based; settings: Homo sapiens
How it was run: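 U937 cells (1.0 × 10⁴) exposed to compounds at 0.39 µg/mL for 24 h, with DMSO vehicle as control. Examined by brightfield light microscopy at 1000× magnification.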

[15] = molecular target: Tubulin; experiment: Displacement of [3H]colchicine from tubulin by scintillation proximity assay; type: protein-complex assay, Homo sapiens

| Structure (SMILES) | pIC50 [1] | pIC50 [2] | pIC50 [3] | pIC50 [5] | pIC50 [6] | pIC50 [7] | further results |
| --- | --- | --- | --- | --- | --- | --- | --- |
| O=C1C(=O)N(Cc2ccc(-c3ccccc3)cc2)c2c(Br)cc(Br)cc21 | 6.12 | 6.13 | 5.31 | 5.69 | 6.08 | 5.92 | pIC50 [4]: 5.47; Activity [8]: Active |
| COc1ccc(CN2C(=O)C(=O)c3cccc(Br)c32)cc1 | 4.75 |  |  |  |  |  |  |
| O=C1C(=O)N(Cc2ccc(C(F)(F)F)cc2)c2c(Br)cc(Br)cc21 | 6.10 | 6.16 | 5.15 | 6.27 | 6.08 | 5.90 | pIC50 [4]: 5.93; Activity [9]: Active; Activity [10]: Active; Activity [11]: Active; Activity [8]: Active; Activity [12]: Active; Activity [13]: Active |
| CC[C@]1(O)C[C@@H]2CN(CCc3c([nH]c4ccccc34)[C@@](C(=O)OC)(c3cc4c(cc3OC)N(C)[C@H]3[C@@](O)(C(=O)OC)[C@H](OC(C)=O)[C@]5(CC)C=CCN6CC[C@]43[C@@H]65)C2)C1 [VINBLASTINE] | 5.16 |  |  |  |  |  |  |
| COCCN1C(=O)C(=O)c2cc(Br)cc(Br)c21 | 5.46 | 5.05 | 5.18 |  |  |  |  |
| C=CCN1C(=O)C(=O)c2cc(Br)cc(Br)c21 | 5.18 |  |  |  |  |  |  |
| COC(=O)c1ccc(CN2C(=O)C(=O)c3cc(Br)cc(Br)c32)cc1 | 5.92 | 5.92 | 5.04 |  |  |  |  |
| COc1cccc(CN2C(=O)C(=O)c3cc(Br)cc(Br)c32)c1 | 5.75 | 5.70 | 5.63 |  |  |  |  |
| COc1ccc(CN2C(=O)C(=O)c3ccc(Br)cc32)cc1 | 4.47 |  |  |  |  |  |  |
| Cc1ccc(CN2C(=O)C(=O)c3cc(Br)cc(Br)c32)cc1 | 6.31 | 6.31 | 4.96 | 5.72 | 5.91 | 5.70 | pIC50 [4]: 5.34; Activity [10]: Active; Activity [11]: Active; Activity [8]: Active |
| O=C1C(=O)N(Cc2ccccc2[N+](=O)[O-])c2c(Br)cc(Br)cc21 | 5.64 |  | 5.50 |  |  |  |  |
| O=C1C(=O)N(Cc2ccc(I)cc2)c2c(Br)cc(Br)cc21 | 5.64 | 6.24 | 5.37 | 5.53 | 5.47 | 5.62 | pIC50 [4]: 4.96; Activity [14]: Active |
| COc1cc(-c2ccc3c(c2)NC(=O)/C3=C\c2ccc[nH]2)ccc1O |  |  |  |  |  |  | pIC50 [15]: 6.89 |
| O=C1C(=O)N(C/C=C/c2ccccc2)c2c(Br)cc(Br)cc21 | 5.63 | 5.85 | 5.11 |  |  |  | Activity [8]: Active; Activity [14]: Active |
| O=C1C(=O)N(Cc2ccc(Br)cc2)c2c(Br)cc(Br)cc21 | 6.20 | 6.20 | 5.28 | 5.72 | 6.28 | 5.91 | pIC50 [4]: 5.46 |
| CC(C)CCN1C(=O)C(=O)c2cc(Br)cc(Br)c21 | 5.62 | 5.46 | 5.13 |  |  |  | Activity [14]: Active |
| CC(C)(C)c1ccc(CN2C(=O)C(=O)c3cc(Br)cc(Br)c32)cc1 | 5.95 | 6.18 | 5.58 | 6.01 | 5.78 | 6.05 | pIC50 [4]: 5.51; Activity [14]: Active |
| O=C1C(=O)N(Cc2ccc([N+](=O)[O-])cc2)c2c(Br)cc(Br)cc21 | 6.05 | 6.05 | 5.36 | 5.56 | 5.57 | 5.60 |  |
| COc1ccc(CN2C(=O)C(=O)c3c(Br)cccc32)cc1 | < 4.44 |  |  |  |  |  |  |
| O=C1C(=O)N(Cc2ccc(C(F)(F)F)cc2)c2cc(Br)ccc21 | 5.28 | 5.28 |  |  |  |  |  |
| O=C1C(=O)N(Cc2ccccc2)c2c(Br)cc(Br)cc21 | 5.94 | 5.94 | 5.15 |  |  |  |  |
| O=C1C(=O)N(Cc2ccc(Cl)cc2)c2c(Br)cc(Br)cc21 | 6.01 | 6.30 | 5.41 | 5.56 | 5.74 | 5.77 | pIC50 [4]: 5.66 |
| COc1ccc(CN2C(=O)C(=O)c3cc(Br)ccc32)cc1 | < 4.44 |  |  |  |  |  |  |
| O=C(O)c1ccc(CN2C(=O)C(=O)c3cc(Br)cc(Br)c32)cc1 | < 4.85 | < 4.85 | < 4.85 |  |  |  |  |
| COc1ccc(CN2C(=O)C(=O)c3ccccc32)cc1 | < 4.33 |  |  |  |  |  |  |
